Experimental data pooled from the literature.
Compare with care: the assays were run in different laboratories.

| Compound | species | sample | route | dose | notes | measurement | result |
| --- | --- | --- | --- | --- | --- | --- | --- |
| COC1=CC(c2ccc[nH]2)=N/C1=C\c1cc(Cc2ccc(OC(F)(F)F)cc2)c(C)[nH]1.Cl | male CD-1 mouse | plasma | oral | 40 mg/kg | single dose | MRT(0-t) | 34.4 h |
| Cc1nc2ccc(OCc3ccc(C(F)(F)F)cc3)cc2[nH]1 | male BALB/c mouse | plasma | oral | 10 mg/kg | – | MRT(0-inf) | 4.04 h |
| Cc1ccc(CCC(=O)Nc2nnc(S(N)(=O)=O)s2)cc1 | male BALB/c mouse | plasma | oral | 20 mg/kg | – | MRT | 3.74 h |
| CCOC(=O)C1=C(CN2CCC[C@@H]2C(=O)Nc2ccc(B(O)O)cc2)NC(c2nccs2)=N[C@H]1c1ccc(F)cc1Br | CD-1 mouse | plasma | oral | 10 mg/kg | – | MRT(0-inf) | 1 h |
| COC1=CC(c2ccc[nH]2)=N/C1=C\c1[nH]c(Cc2ccc(OC(F)(F)F)cc2)cc1Cc1ccc(OC(F)(F)F)cc1 | male CD-1 mouse | liver | oral | 40 mg/kg | single dose | MRT(0-t) | 22.2 h |
| OCc1nc2ccc(NCc3ccc(C(F)(F)F)cc3)cc2[nH]1 | male BALB/c mouse | plasma | intravenous | 1 mg/kg | – | MRT(0-inf) | 1.1 h |
| C[C@@H]1COCCN1c1cc(=O)n2c(n1)N(Cc1cncc(Cl)c1)[C@H](C(F)(F)F)CC2 | C57BL/6 mouse | plasma | intraperitoneal | 10 mg/kg | single dose | MRT(0-t) | 0.45 h |
| O=C1CCC(N2Cc3cc(C4CCN(Cc5ccccc5)CC4)ccc3C2=O)C(=O)N1 (stereo not shown) | male CD-1 mouse | plasma | intravenous | 1 mg/kg | – | MRT(0-inf) | 3.34 h |
| CCOC(=O)c1c(NC(=O)CNC(C)C)sc2c1CCCCC2 | male mouse | plasma | intraperitoneal | 5 mg/kg | single dose | MRT(0-inf) | 1.79 h |
| CC[C@H](C)[C@H](NC(=O)[C@H](CCC(=O)O)NC(=O)[C@H](CCC(=O)O)NC(=O)[C@@H]1CCCN1C(=O)[C@H](CO)NC(=O)[C@H](C)NC(=O)[C@H](CC(=O)O)NC(=O)[C@H](CCC(=O)O)NC(=O)[C@H](CCC(=O)O)NC(=O)[C@@H]1CCCN1C(=O)[C@H](CCCCNC(=O)COCCOCCNC(=O)COCCOCCNC(=O)CC[C@H](NC(=O)CCCCCCCCCCCCCCCCC(=O)O)C(=O)O)NC(=O)[C@H](C)NC(=O)[C@@H]1CCCN1C(=O)[C@H](C)NC(=O)CC(C)C)C(=O)N[C@@H](CCC(N)=O)C(=O)N[C@@H](CCCNC(=N)N)C(=O)N[C@@H](Cc1ccc(O)cc1)C(=O)N[C@@H](Cc1ccc(O)cc1)C(=O)N[C@H](C(=O)N[C@@H](CO)C(=O)N[C@@H](CC(C)C)C(=O)N[C@@H](CCCNC(=N)N)C(=O)N[C@@H](Cc1c[nH]cn1)C(=O)N[C@@H](Cc1ccc(O)cc1)C(=O)N[C@@H](Cc1ccc(O)cc1)C(=O)N[C@@H](CC(N)=O)C(=O)N[C@@H](Cc1c[nH]c2ccccc12)C(=O)N[C@@H](CC(C)C)C(=O)N[C@H](C(=O)N[C@@H](CCCNC(=N)N)C(=O)N[C@@H](CCC(N)=O)C(=O)N[C@@H](CCCNC(=N)N)C(=O)N[C@@H](Cc1ccc(O)cc1)C(N)=O)[C@@H](C)O)C(C)C | male NMRI mouse | plasma | subcutaneous | 30 nmol/kg | single dose | MRT | 18 h |
